Experimental data taken from ChEMBL document CHEMBL1138022, “Structurally simplified macrolactone analogues of halichondrin B” (Bioorg Med Chem Lett, 2004).

Legend:
DLD-1 = assay: In vitro inhibitory concentration required to inhibit the growth of DLD-1 cells under continuous exposure conditions for 3-4 days; assay type: functional, cell-based; conditions: Homo sapiens
In short: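 Human colon cancer DLD-1 cells were exposed to compound continuously for 3–4 days and growth inhibition was measured. IC50 is given ± SEM, with n the number of experiments.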

P388 = assay: Fold resistance calculated as the inhibition concentration ratio between retrovirally transformed P388/VMDRC.04 and parental P388 cells; assay type: functional
In short: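 P-glycoprotein-mediated efflux assessed in murine P388/VMDRC.04, a retrovirally transformed multidrug-resistant subline of P388/S leukemia cells, alongside parental P388 cells. Growth inhibition IC50 was measured in each line. Fold resistance is the IC50 ratio of P388/VMDRC.04 to parental P388.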

U-937 = assay: In vitro inhibitory concentration required to inhibit the growth of U937 cells was determined by mitotic block reversibility assay; assay type: functional; conditions: Homo sapiens
In short: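 Reversibility assay in human histiocytic lymphoma U937 cells. After drug washout, flow cytometry scored whether a complete mitotic block was still maintained 10 h later.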

| SMILES | IC50 (DLD-1) [nM] | FR (P388) | IC99 (U-937) [µM] |
| --- | --- | --- | --- |
| C=C1C[C@@H]2CC[C@@]34C[C@@H]5O[C@@H]6C(O[C@H]7CC[C@H](CC(=O)O[C@@H]8[C@@H](OC)[C@H](C[C@@H](O)CO)O[C@H]8C[C@H]8O[C@@H](CC[C@@H]1O2)C[C@@H](C)C8=C)O[C@@H]7[C@@H]6O3)[C@H]5O4 | 1.4 | 8.8 | 0.03 |
| C=C1C[C@@H]2CC[C@@]34C[C@@H]5O[C@@H]6C(O[C@H]7CC[C@H](CC(=O)O[C@@H]8[C@@H](OC)[C@H](O)[C@H](CCO)O[C@H]8C[C@H]8O[C@@H](CC[C@@H]1O2)C[C@@H](C)C8=C)O[C@@H]7[C@@H]6O3)[C@H]5O4 | 1.8 | 10 | 0.3 |
| C=C1C[C@@H]2CC[C@@]34C[C@@H]5O[C@@H]6C(O[C@H]7CC[C@H](CC(=O)O[C@@H]8[C@@H](OC)[C@H](O)[C@H](CO)O[C@H]8C[C@H]8O[C@@H](CC[C@@H]1O2)C[C@@H](C)C8=C)O[C@@H]7[C@@H]6O3)[C@H]5O4 | 2.6 | 8.5 | 0.3 |
| C=C1C2C[C@@H]3O[C@H](C[C@@H](O)CO)[C@H](OC)[C@H]3OC(=O)C[C@H]3CC[C@@H]4OC5[C@H]6O[C@H]7C[C@](CC[C@H]8CC(=C)[C@H](CC[C@@H](C[C@H]1C)O2)O8)(OC6[C@H]4O3)O[C@H]57 | 0.67 | 9.3 | 0.02 |
| C=C1C[C@@H]2CC[C@@]34C[C@@H]5O[C@@H]6C(O[C@H]7CC[C@H](CC(=O)O[C@@H]8[C@@H](C)[C@H](O)[C@H](CCO)O[C@H]8C[C@H]8O[C@@H](CC[C@@H]1O2)C[C@@H](C)C8=C)O[C@@H]7[C@@H]6O3)[C@H]5O4 | 2.5 | 5.6 | 0.17 |
| C=C1C[C@@H]2CC[C@@]34C[C@@H]5O[C@@H]6C(O[C@H]7CC[C@H](CC(=O)O[C@@H]8[C@@H](OC)[C@@H](O)[C@H](CO)O[C@H]8C[C@H]8O[C@@H](CC[C@@H]1O2)C[C@@H](C)C8=C)O[C@@H]7[C@@H]6O3)[C@H]5O4 | 2 | 13 | 0.065 |
| C=C1C[C@@H]2CC[C@@]34C[C@@H]5O[C@@H]6C(O[C@H]7CC[C@H](CC(=O)O[C@@H]8[C@@H](OC)[C@H](CO)O[C@@H]8C[C@H]8O[C@@H](CC[C@@H]1O2)C[C@@H](C)C8=C)O[C@@H]7[C@@H]6O3)[C@H]5O4 | > 1000 |  |  |
| C=C1C[C@@H]2CC[C@@]34C[C@@H]5O[C@@H]6C(O[C@H]7CC[C@H](CC(=O)O[C@@H]8[C@@H](OC)[C@H](CCC(=O)C(F)(F)F)O[C@H]8C[C@H]8O[C@@H](CC[C@@H]1O2)C[C@@H](C)C8=C)O[C@@H]7[C@@H]6O3)[C@H]5O4 | 0.67 | 4.5 | 0.03 |
| C=C1C[C@@H]2CC[C@@]34C[C@@H]5O[C@@H]6C(O[C@H]7CC[C@H](CC(=O)O[C@@H]8[C@@H](OC)[C@@H](O)[C@@H](CC(O)CO)O[C@H]8C[C@H]8O[C@@H](CC[C@@H]1O2)C[C@@H](C)C8=C)O[C@@H]7[C@@H]6O3)[C@H]5O4 (some centres undefined) | 12 | 20 | 0.065 |
| C=C1C[C@@H]2CC[C@@]34C[C@@H]5O[C@@H]6C(O[C@H]7CC[C@H](CC(=O)O[C@H]8C(CC9OC(CCC1O2)C[C@@H](C)C9=C)O[C@H]1C[C@H]2O[C@@]9(C[C@@H]%10O[C@]%11(C[C@H](C)[C@@H]%12O[C@H]([C@@H](O)C[C@@H](O)CO)C[C@@H]%12O%11)C[C@H](C)[C@@H]%10O9)C[C@H]2O[C@H]1[C@@H]8C)O[C@@H]7[C@@H]6O3)[C@H]5O4 (some centres undefined) | 0.74 | 2.8 | 0.025 |
| C=C1C[C@@H]2CC[C@@]34C[C@@H]5O[C@@H]6C(O[C@H]7CC[C@H](CC(=O)O[C@@H]8[C@@H](OC)[C@H](CO)O[C@H]8C[C@H]8O[C@@H](CC[C@@H]1O2)C[C@@H](C)C8=C)O[C@@H]7[C@@H]6O3)[C@H]5O4 | 1 | 2.8 | 0.1 |
| C=C1C[C@@H]2CC[C@@]34C[C@@H]5O[C@@H]6C(O[C@H]7CC[C@H](CC(=O)O[C@@H]8[C@@H](OC)[C@@H](O)CO[C@H]8C[C@H]8O[C@@H](CC[C@@H]1O2)C[C@@H](C)C8=C)O[C@@H]7[C@@H]6O3)[C@H]5O4 | > 1000 |  |  |
| C=C1C[C@@H]2CC[C@@]34C[C@@H]5O[C@@H]6C(O[C@H]7CC[C@H](CC(=O)O[C@@H]8[C@@H](OCC)[C@@H](O)[C@H](CC(O)CO)O[C@H]8C[C@H]8O[C@@H](CC[C@@H]1O2)C[C@@H](C)C8=C)O[C@@H]7[C@@H]6O3)[C@H]5O4 (some centres undefined) | 490 |  |  |
| C=C1C[C@@H]2CC[C@@]34C[C@@H]5O[C@@H]6C(O[C@H]7CC[C@H](CC(=O)O[C@@H]8[C@@H](OC)[C@H](CCO)O[C@H]8C[C@H]8O[C@@H](CC[C@@H]1O2)C[C@@H](C)C8=C)O[C@@H]7[C@@H]6O3)[C@H]5O4 | 0.97 | 2.8 | 0.1 |
| C=C1C[C@@H]2CC[C@@]34C[C@@H]5O[C@@H]6C(O[C@H]7CC[C@H](CC(=O)O[C@@H]8[C@@H](OC)[C@@H](C[C@H](O)CO)O[C@H]8C[C@H]8O[C@@H](CC[C@@H]1O2)C[C@@H](C)C8=C)O[C@@H]7[C@@H]6O3)[C@H]5O4 | 0.67 | 6.2 | 0.015 |
| C=C1C[C@@H]2CC[C@@]34C[C@@H]5O[C@@H]6C(O[C@H]7CC[C@H](CC(=O)O[C@@H]8[C@@H](OC)[C@H](O)[C@H](CCOC)O[C@H]8C[C@H]8O[C@@H](CC[C@@H]1O2)C[C@@H](C)C8=C)O[C@@H]7[C@@H]6O3)[C@H]5O4 | 1.8 | 1.6 | > 1 |
| C=C1C[C@@H]2CC[C@@]34C[C@@H]5O[C@@H]6C(O[C@H]7CC[C@H](CC(=O)O[C@@H]8[C@H](OC)[C@H](CC(O)CO)O[C@H]8C[C@H]8O[C@@H](CC[C@@H]1O2)C[C@@H](C)C8=C)O[C@@H]7[C@@H]6O3)[C@H]5O4 (some centres undefined) | 220 |  |  |
| C=C1C2C[C@@H]3O[C@@H](C[C@H](O)CO)[C@H](OC)[C@H]3OC(=O)C[C@H]3CC[C@@H]4OC5[C@H]6O[C@H]7C[C@](CC[C@H]8CC(=C)[C@H](CC[C@@H](C[C@H]1C)O2)O8)(OC6[C@H]4O3)O[C@H]57 | 6.4 | 8.2 | 0.1 |
| C=C1C[C@@H]2CC[C@@]34C[C@@H]5O[C@@H]6C(O[C@H]7CC[C@H](CC(=O)O[C@H]8[C@@H](OC)[C@H](CC(O)CO)O[C@H]8C[C@H]8O[C@@H](CC[C@@H]1O2)C[C@@H](C)C8=C)O[C@@H]7[C@@H]6O3)[C@H]5O4 (some centres undefined) | > 1000 |  |  |
| C=C1C[C@@H]2CC[C@@]34C[C@@H]5O[C@@H]6C(O[C@H]7CC[C@H](CC(=O)O[C@@H]8[C@@H](C)[C@@H]9O[C@H](CO)[C@@H](O)C[C@@H]9O[C@H]8C[C@H]8O[C@@H](CC[C@@H]1O2)C[C@@H](C)C8=C)O[C@@H]7[C@@H]6O3)[C@H]5O4 | 3.4 | 12 | 0.22 |
| C=C1C[C@@H]2CC[C@@]34C[C@@H]5O[C@@H]6C(O[C@H]7CC[C@H](CC(=O)O[C@@H]8[C@@H](OC)[C@@H](O)[C@H](CC(O)CO)O[C@H]8C[C@H]8O[C@@H](CC[C@@H]1O2)C[C@@H](C)C8=C)O[C@@H]7[C@@H]6O3)[C@H]5O4 (some centres undefined) | 19 | 23 | 0.053 |
| C=C1C[C@@H]2CC[C@@]34C[C@@H]5O[C@@H]6C(O[C@H]7CC[C@H](CC(=O)O[C@@H]8[C@@H](OC)[C@@H]9OC(C)(C)OC[C@@H]9O[C@H]8C[C@H]8O[C@@H](CC[C@@H]1O2)C[C@@H](C)C8=C)O[C@@H]7[C@@H]6O3)[C@H]5O4 | 11 | 1.7 | > 1 |
| C=C1C[C@@H]2CC[C@@]34C[C@@H]5O[C@@H]6C(O[C@H]7CC[C@H](CC(=O)O[C@@H]8[C@@H](OC)[C@H](OC)[C@H](CCO)O[C@H]8C[C@H]8O[C@@H](CC[C@@H]1O2)C[C@@H](C)C8=C)O[C@@H]7[C@@H]6O3)[C@H]5O4 | 2.1 | 2.6 | > 1 |
